Experimental findings from ChEMBL document CHEMBL4406904, “Design, synthesis and biological activity of a novel ethylenediamine derivatives as H1 receptor antagonists” (Bioorg Med Chem, 2019) are described below.

Activity calls are given as the source filed them. No cut-off for these calls is given here.

Data set [1] has as its system RBL-2H3. Description: Antiallergic activity in rat RBL2H3 cells assessed as inhibition of C48/80-induced mast cell degranulation preincubated with compound for 30 mins and then treated with C48/80 for 1 hr by neutral red dye based method. In kind it is functional. The procedure, abridged:
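RBL-2H3 cells seeded at 3×10⁵/mL and left overnight at 37 °C, 5% CO₂ to adhere. Medium discarded and cells stained with 0.5% neutral red for 3 min. Degranulated cells counted per 100 mast cells. IC50 taken as the concentration giving half-maximal degranulation. DMSO blank.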

Data set [2] has as its system RBL-2H3. The data set can be described thus: Antiallergic activity in rat RBL2H3 cells assessed as inhibition of C48/80-induced histamine release preincubated with compound for 30 mins followed by C48/80 stimulation for 1 hr. The data set is classed as functional, cell-based. In a few lines: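 RBL-2H3 cells seeded at 3×10⁵/mL and adhered overnight at 37 °C, 5% CO₂. Histamine in the supernatant derivatized with o-phthalaldehyde after HCl/NaOH addition. IC50 is the concentration halving histamine release. DMSO blank.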

Data set [3] concerns RBL-2H3. The data set can be described thus: Antiallergic activity in IgE/Ag-stimulated rat RBL2H3 cells assessed as inhibition of HSA-induced beta-hexosaminidase release preincubated with compound for 30 mins and then stimulated with HSA for 15 mins followed by incubation with P-nitrophenyl-N-acetyl-beta-D-glucosaminide for 2 hrs. In kind it is functional, cell-based. In a few lines:
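RBL-2H3 cells (3×10⁵/mL) sensitized overnight with anti-DNP IgE at 150 ng·mL⁻¹, then washed twice in PIPES buffer pH 7.0 with glucose and 0.2% BSA. Compound applied for 30 min at 37 °C, then DNP-HSA 20 ng·mL⁻¹ for 15 min; stopped on ice. Supernatant incubated with p-nitrophenyl-N-acetyl-β-D-glucosaminide in citrate pH 4.6 for 2 h at 37 °C. Stopped with carbonate pH 10.2; A405 read. IC50 derived.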

The nature of data set [4]: Lipid/water partition co-efficient, log P of the compound. In kind it is physicochemical.
Data set [5] is described as follows: Dissociation constant, pKa of the compound. The data set is classed as physicochemical.
For data set [6], the target named is Histamine H1 receptor (Homo sapiens) (UniProt P35367). The data set can be described thus: Binding affinity to H1 receptor (unknown origin) at 0.10 umol/L.
The test system of data set [7] is Cavia porcellus. The data set can be described thus: In vivo antiallergic activity in histamine-induced bronchospasm guinea pig model assessed as duration of convulsions at 20 mg/kg, po by Van Arman method. The data set is classed as functional. In a few lines:
(§1)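 Male guinea pigs (220–260 g), fasted 24 h with water, six per group. Compound given orally at 20 mg·kg⁻¹ in 1% CMC-Na. Animals then exposed in a closed cage to aerosolized 0.3% histamine chloride (5 mL). Convulsion (preconvulsion) time recorded; stable beyond 10 min counted as protected. Protection % derived from mean time versus control.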

The test system of data set [8] is Cavia porcellus. Description: In vivo antiallergic activity in guinea pig assessed as protection against histamine-induced bronchospasm at 20 mg/kg, po by Van Arman method relative to control. The data set is classed as functional. The procedure, abridged:
as §1

The nature of data set [9]: Acute toxicity in ip dosed histamine-induced bronchospasm guinea pig model. The conditions noted are these: in vivo. In kind it is organism-based, Cavia porcellus.
In data set [10] the test system is Mus musculus. The data set can be described thus: Antiallergic activity in mouse assessed as inhibition of histamine-induced increase in capillary permeability by measuring Evans blue dye concentration at 20 mg/kg administered via gavage for 1 week followed by Evans blue dye injection immediately after subcutaneous histamine injection and measured after 15 mins by UV spectrophotometric analysis. The data set is classed as functional. The procedure, abridged:
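Mice (20–22 g), 10 per group, half male and half female. Compound suspension gavaged at 20 mg·kg⁻¹ for one week; model group given 0.5% CMC-Na. Backs depilated with 8% sodium sulfide the day before. Histamine phosphate 0.1% (50 μL) injected subcutaneously, with 0.5% Evans blue (25 mg·kg⁻¹) given i.v. via tail vein. Killed after 15 min. Stained skin extracted in acetone–saline for 48 h, centrifuged, OD read at 610 nm.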

Data set [11] concerns Cavia porcellus. Description: In vivo antiallergic activity in histamine-induced bronchospasm guinea pig model assessed as duration of convulsions at 20 mg/kg by Van Arman method.
The test system of data set [12] is Cavia porcellus. The data set can be described thus: In vivo antiallergic activity in guinea pig assessed as protection against histamine-induced bronchospasm at 20 mg/kg by Van Arman method relative to control.

What is called IC50 is the concentration needed to halve the response being measured. The logP is the decadic logarithm of the partition coefficient of the neutral form, usually between octanol and water. One may read the pKa as the pH at which an ionisable group is half protonated. A high value points to a weaker acid or stronger base. In general, LD50 refers to the dose at which mortality reaches 50%. Read a high LD50 as a less toxic substance.

Chain of Histamine H1 receptor (Homo sapiens) (P35367 whole entry): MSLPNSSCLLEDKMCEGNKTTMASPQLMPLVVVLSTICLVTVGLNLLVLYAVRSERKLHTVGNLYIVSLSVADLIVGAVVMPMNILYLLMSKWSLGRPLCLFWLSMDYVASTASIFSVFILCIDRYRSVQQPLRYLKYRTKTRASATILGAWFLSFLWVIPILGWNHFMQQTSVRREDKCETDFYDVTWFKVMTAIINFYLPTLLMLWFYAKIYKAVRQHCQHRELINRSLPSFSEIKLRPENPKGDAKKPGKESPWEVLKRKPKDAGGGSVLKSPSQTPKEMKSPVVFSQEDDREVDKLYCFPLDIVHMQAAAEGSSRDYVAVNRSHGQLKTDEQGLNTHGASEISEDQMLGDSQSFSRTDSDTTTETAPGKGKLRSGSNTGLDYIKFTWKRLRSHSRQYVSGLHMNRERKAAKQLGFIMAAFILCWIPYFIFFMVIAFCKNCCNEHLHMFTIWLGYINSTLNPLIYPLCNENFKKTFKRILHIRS

For the compound `COc1ccc(CCN(CCN(C)C)c2ccccn2)cc1`, the 50% inhibitory concentration (IC50) in data set [1] amounted to 129 nM; in data set [2] it was 159 nM; in [3] it was 319 nM. Moreover, the logP in [4] is 3.59. Moreover, the pKa in data set [5] is 9.5.

With `COc1ccc(CN(CCN(C)C)c2ccccc2)cc1`, the concentration for half-maximal inhibition (IC50) turned out to be 143 nM in [1], 243 nM in data set [2] and 411 nM in data set [3]. The logP in data set [4] is 3.9. For the same compound, the pKa in [5] came to 9.7.

For `COc1ccc(CN(CCN(C)C)c2ccc(N)cn2)cc1`, the results for the IC50 in data set [1], in [2] and in data set [3] were 1340 nM, 2110 nM and 4090 nM, respectively. Moreover, the logP in data set [4] is 2.56. The compound also gave a pKa in data set [5] of 9.4.

Take `COc1ccc(CN(CCN(C)C)c2ccc(N)cc2)cc1`: the IC50 in [1] came out at 2310 nM; in data set [2], 4060 nM; in data set [3], 8010 nM. The compound further gave a log partition coefficient (logP) in [4] of 3.13. The compound also had a pKa in data set [5] of 9.8.

For the compound `COc1ccc(CCN(CCN(C)C)c2ccc(N)cc2)cc1`, the IC50 in data set [1] amounted to 2230 nM; in data set [2] it was 4010 nM; in data set [3], 7960 nM. Also, the lipophilicity (logP) in [4] was 3.43. Moreover, the pKa in data set [5] stood at 9.8.

With `COc1ccc(CCN(CCN(C)C)c2ccc(C)cc2)cc1`, the figures for the half-maximal inhibitory concentration (IC50) in data set [1], in [2] and in data set [3] were 153 nM, 289 nM and 561 nM, respectively. The same compound registered a logP in data set [4] of 4.68. In [5], the pKa is 9.7.

Regarding `COc1ccc(CN(CCN(C)C)c2ccccn2)cc1` [PYRILAMINE], the half-maximal inhibitory concentration (IC50) in data set [1] was determined as 81.5 nM; in [2] it was 92.6 nM; in [3] it was 132 nM. The compound further yielded a logP in data set [4] of 3.32. Also, the pKa in data set [5] was determined as 9.7.

Regarding `COc1ccc(CN(CCN(C)C)c2ccc(Cl)cn2)cc1`, the results for the IC50 in [1], in data set [2] and in data set [3] were 10.6 nM, 19.2 nM and 45.5 nM, respectively. The outcome in data set [6] was Active. In addition, in data set [7], the Time is recorded as 398.69 s. Further, the Activity in [8] worked out at 79.74%; in [10], 71.26 mg/L. In data set [9], the LD50 is 324 mg/kg. The same compound returned a logP in [4] of 3.87. In data set [5], this compound came in with a pKa of 9.5.

With `COc1ccc(CCN(CCN(C)C)c2ccccc2)cc1`, the IC50 in [1] came to 306 nM; in data set [2], 516 nM; in data set [3], 1030 nM. The logP in data set [4] came out at 4.21. Moreover, in data set [5], the pKa was found to be 9.6.

`COc1ccc(CCN2CCC(Nc3nc4ccccc4n3Cc3ccc(F)cc3)CC2)cc1` [ASTEMIZOLE]: the IC50 in [1] is 53.3 nM; in data set [2], 81.9 nM; in data set [3] it was 156 nM.

Regarding `COc1ccc(CN(CCN(C)C)c2ccc(C)cn2)cc1`, the values for the 50% inhibitory concentration (IC50) in data set [1], in data set [2] and in [3] were 28.9 nM, 48.6 nM and 61.2 nM, respectively. Also, the result in data set [6] was Active. In addition, the Time in data set [7] was 371.28 s. Besides, the Activity in data set [8] is recorded as 74.26%; in data set [10], 62.16 mg/L. The compound also had a 50% lethal dose (LD50) in [9] of 335 mg/kg. The same compound showed a log partition coefficient (logP) in [4] of 3.79. The compound further had a pKa in data set [5] of 9.6.

Regarding `COc1ccc(CCN(CCN(C)C)c2ccc(Cl)cn2)cc1`, the IC50 is 45.3 nM in data set [1], 53.1 nM in [2] and 72.1 nM in [3]. Moreover, in data set [6], the outcome was Active. Also, the Time in data set [7] is on record as 351.1 s. The Activity in data set [8] is given as 70.22%; in data set [10], 55.67 mg/L. Further, in data set [9], the median lethal dose (LD50) was found to be 335 mg/kg. In data set [4], this compound returned a logP of 4.16. Besides, the pKa in data set [5] was 9.4.

On to `COc1ccc(CCN(CCN(C)C)c2ccc(N)cn2)cc1`, for which the results for the IC50 in data set [1], in data set [2] and in data set [3] were 1210 nM, 1910 nM and 4010 nM, respectively. In data set [4], the lipophilicity (logP) was 2.79. In addition, the pKa in [5] stood at 9.6.

`COc1ccc(CCN(CCN(C)C)c2ccc(Cl)cc2)cc1`: the figures for the IC50 in [1], in data set [2] and in data set [3] were 89.2 nM, 141 nM and 261 nM, respectively. Besides, the log partition coefficient (logP) in data set [4] came out at 4.78. The pKa in [5] came out at 9.5.

In the case of `CN(C)CCC(c1ccc(Cl)cc1)c1ccccn1` (centres undefined) [CHLORPHENIRAMINE], the IC50 in data set [1] was found to be 31.8 nM; in data set [2], 53.6 nM; in data set [3], 121 nM. Further, the results for the Activity in data set [10] and in [12] were 56.13 mg/L and 73.43%, respectively. Besides, the Time in data set [11] stood at 367.16 s.

`COc1ccc(CN(CCN(C)C)c2ccc(Cl)cc2)cc1`: the results for the half-maximal inhibitory concentration (IC50) in data set [1], in data set [2] and in [3] were 18.1 nM, 40.2 nM and 71.2 nM, respectively. For the same compound, in data set [6], the result was Active. Further, the Time in data set [7] turned out to be 376.58 s. In addition, the Activity in data set [8] stood at 75.32%; in data set [10], 65.34 mg/L. The same compound had a median lethal dose (LD50) in data set [9] of 414 mg/kg. Also, in [4], the logP worked out at 4.47. The same compound gave a pKa in [5] of 9.6.

For the compound `COc1ccc(CCN(CCN(C)C)c2ccc(C)cn2)cc1`, the IC50 turned out to be 83.9 nM in data set [1], 102 nM in [2] and 211 nM in [3]. Besides, in [4], the logP came out at 4.06. The same compound displayed a pKa in data set [5] of 9.5.

In the case of `COc1ccc(CN(CCN(C)C)c2ccc(C)cc2)cc1`, the IC50 in data set [1] was 55.3 nM; in data set [2] it was 89.1 nM; in data set [3] it was 141 nM. In addition, in data set [6], the outcome was Active. Moreover, in data set [7], the Time turned out to be 348.1 s. The figures for the Activity in data set [8] and in data set [10] were 69.62% and 53.59 mg/L, respectively. Besides, the LD50 in [9] was 401 mg/kg. For the same compound, the log partition coefficient (logP) in data set [4] was 4.43. This compound also displayed a pKa in data set [5] of 9.8.
